Laboratory results: ChEMBL document CHEMBL1132458, “Potent and selective inhibition of varicella-zoster virus (VZV) by nucleoside analogues with an unusual bicyclic base” (J Med Chem, 1999)

How the values were obtained:
HEL [1] = assay: Compound was evaluated for the cytotoxicity against HEL cells; assay type: functional; details: Homo sapiens
Human alphaherpesvirus 3 [2] = assay: Compound was evaluated for the inhibition of VZV (TK-) thymidine kinases Strain YS-R; assay type: functional, organism-based
Human alphaherpesvirus 3 [3] = assay: Compound was evaluated for the inhibition of VZV strains of OKA; assay type: functional, organism-based
Human alphaherpesvirus 3 [4] = assay: Compound was evaluated for the inhibition of VZV strains of YS; assay type: functional, organism-based
Human alphaherpesvirus 3 [5] = assay: Compound was evaluated for the inhibition of VZV (TK-) thymidine kinases Strain 07; assay type: functional, organism-based
HEL [6] = assay: Compound was evaluated for the cytotoxicity against HEL cells; details: Homo sapiens
Human alphaherpesvirus 3 [7] = assay: Compound was evaluated for the inhibition of VZV (TK-) thymidine kinase-deficient strain 07; assay type: functional, organism-based
Summary of the method: (§1)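 Confluent human embryonic lung (HEL) fibroblasts were infected with 20 PFU per well of virus for 1–2 h, and then residual virus was removed. Cells were then kept in MEM with 2% inactivated FCS, 1% L-glutamine and 0.3% sodium bicarbonate, plus serial compound concentrations. Plaques were scored after 5 days. EC50 is the concentration cutting plaque formation by 50% versus untreated control.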

Human alphaherpesvirus 3 [8] = assay: Compound was evaluated for the inhibition of VZV (TK-) thymidine kinase-deficient strain YS-R; assay type: functional, organism-based; summary of the method: as §1

CCCCCCCCCCc1cc2cn([C@H]3C[C@H](O)[C@@H](CO)O3)c(=O)nc2o1
MCC (HEL [1]): > 50 µM | EC50 (Human alphaherpesvirus 3 [2]): > 50000 nM | EC50 (Human alphaherpesvirus 3 [3]): 15 nM | EC50 (Human alphaherpesvirus 3 [4]): 8 nM | EC50 (Human alphaherpesvirus 3 [5]): > 50000 nM | IC50 (HEL [6]): > 50000 nM

CCCCCCCCCc1cc2cn([C@H]3C[C@H](O)[C@@H](CO)O3)c(=O)nc2o1
MCC (HEL [1]): > 200 µM | EC50 (Human alphaherpesvirus 3 [2]): > 200000 nM | EC50 (Human alphaherpesvirus 3 [3]): 20 nM | EC50 (Human alphaherpesvirus 3 [4]): 20 nM | EC50 (Human alphaherpesvirus 3 [5]): > 200000 nM | IC50 (HEL [6]): > 200000 nM

CCCCCCCCc1cc2cn([C@H]3C[C@H](O)[C@@H](CO)O3)c(=O)nc2o1
MCC (HEL [1]): > 50 µM | EC50 (Human alphaherpesvirus 3 [2]): > 50000 nM | EC50 (Human alphaherpesvirus 3 [3]): 8 nM | EC50 (Human alphaherpesvirus 3 [4]): 24 nM | EC50 (Human alphaherpesvirus 3 [5]): > 50000 nM | IC50 (HEL [6]): > 50000 nM

CCCCCCc1cc2cn([C@H]3C[C@H](O)[C@@H](CO)O3)c(=O)nc2o1
MCC (HEL [1]): 200 µM | EC50 (Human alphaherpesvirus 3 [7]): > 50000 nM | EC50 (Human alphaherpesvirus 3 [8]): > 50000 nM | EC50 (Human alphaherpesvirus 3 [3]): 1300 nM | EC50 (Human alphaherpesvirus 3 [4]): 2800 nM | IC50 (HEL [6]): > 200000 nM

CCCCCCCc1cc2cn([C@H]3C[C@H](O)[C@@H](CO)O3)c(=O)nc2o1
MCC (HEL [1]): > 50 µM | EC50 (Human alphaherpesvirus 3 [2]): > 50000 nM | EC50 (Human alphaherpesvirus 3 [3]): 170 nM | EC50 (Human alphaherpesvirus 3 [4]): 390 nM | EC50 (Human alphaherpesvirus 3 [5]): > 50000 nM | IC50 (HEL [6]): > 50000 nM

CCCCCc1cc2cn([C@H]3C[C@H](O)[C@@H](CO)O3)c(=O)nc2o1
MCC (HEL [1]): > 50 µM | EC50 (Human alphaherpesvirus 3 [7]): > 50000 nM | EC50 (Human alphaherpesvirus 3 [8]): > 50000 nM | EC50 (Human alphaherpesvirus 3 [3]): 3000 nM | EC50 (Human alphaherpesvirus 3 [4]): 4600 nM | IC50 (HEL [6]): > 50000 nM

CCCCCCCCCCCc1cc2cn([C@H]3C[C@H](O)[C@@H](CO)O3)c(=O)nc2o1
MCC (HEL [1]): 200 µM | EC50 (Human alphaherpesvirus 3 [2]): > 50000 nM | EC50 (Human alphaherpesvirus 3 [3]): 500 nM | EC50 (Human alphaherpesvirus 3 [4]): 500 nM | EC50 (Human alphaherpesvirus 3 [5]): > 50000 nM | IC50 (HEL [6]): > 200000 nM

CCCCCCCCCCCCc1cc2cn([C@H]3C[C@H](O)[C@@H](CO)O3)c(=O)nc2o1
MCC (HEL [1]): 50 µM | EC50 (Human alphaherpesvirus 3 [2]): > 20000 nM | EC50 (Human alphaherpesvirus 3 [3]): 1300 nM | EC50 (Human alphaherpesvirus 3 [4]): 1100 nM | EC50 (Human alphaherpesvirus 3 [5]): > 50000 nM | IC50 (HEL [6]): > 200000 nM

Nc1nc2c(ncn2COCCO)c(=O)[nH]1 [ACYCLOVIR]
MCC (HEL [1]): > 200 µM | IC50 (HEL [6]): > 200000 nM

O=c1[nH]c(=O)n([C@H]2C[C@H](O)[C@@H](CO)O2)cc1/C=C/Br [BRIVUDINE]
MCC (HEL [1]): > 150 µM | EC50 (Human alphaherpesvirus 3 [2]): > 300000 nM | EC50 (Human alphaherpesvirus 3 [3]): 3 nM | EC50 (Human alphaherpesvirus 3 [4]): 6 nM | EC50 (Human alphaherpesvirus 3 [5]): 144000 nM | IC50 (HEL [6]): > 400000 nM
